Measured values taken from ChEMBL document CHEMBL4400513, “Aurone derivatives as promising antibacterial agents against resistant Gram-positive pathogens” (Eur J Med Chem, 2019).
Values after ≈ are worked out from the molar mass of the structure shown.

What was measured:
Staphylococcus aureus = test: Antimicrobial activity against methicillin-resistant Staphylococcus aureus after 18 to 24 hrs in aerobic condition by two-fold serial dilutions method; format: functional
Outline: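 Strains grown on LB at 37 °C aerobically, then in Mueller-Hinton broth overnight at 200 rpm and brought to log phase (OD600 ~0.6). About 10^5 bacteria/mL exposed to two-fold serial dilutions 0–500 µM, DMSO 0.2% final as control. Aerobic incubation at 37 °C for 18–24 h; OD600 read; MIC = lowest concentration inhibiting visible growth. n = 3.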

Pseudomonas aeruginosa = test: Antimicrobial activity against Pseudomonas aeruginosa after 18 to 24 hrs in aerobic condition by two-fold serial dilutions method; format: functional
Outline: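 Colonies grown overnight (~16 h) in Mueller-Hinton broth at 37 °C, 200 rpm, diluted 1/100 and grown to log phase (OD600 ~0.6), then diluted to ~10^5 bacteria/mL. Exposed to 0 to 500 µM in 1:2 series (0.2% DMSO final control), aerobic, 37 °C, 18–24 h. OD600 read; MIC = lowest concentration without visible growth; n = 3.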

BEAS-2B = test: Cytotoxicity against human BEAS2B cells assessed as reduction in cell viability after 48 hrs by Resazurin dye-based assay; conditions: for IC50: Homo sapiens, BEAS-2B; for Activity: human, beas-2b
Outline: (§1)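 Normal human lung epithelial (BEAS-2B) and lung fibroblast (IMR-90) cells were grown in DMEM with 10% FCS. Cells were seeded at ~10^4/well, grown to confluence (48–72 h), then exposed to increasing concentrations for 48 h at 37 °C, 5% CO2, with 0.2% DMSO as control. Resazurin was added for 4 h and fluorescence read at 530/590 nm. Viability was normalized to DMSO wells and IC50 calculated.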

IMR-90 = test: Cytotoxicity against human IMR90 cells assessed as reduction in cell viability after 48 hrs by Resazurin dye-based assay; conditions: for IC50: Homo sapiens, IMR-90, 48 h; for Activity: human, imr-90, 48 h; outline: as §1

Row | Compound | MIC (Staphylococcus aureus) [µM] | MIC (Pseudomonas aeruginosa) [µM] | IC50 (BEAS-2B) [µM] | Activity (BEAS-2B) | IC50 (IMR-90) [µM] | Activity (IMR-90)
1 | Cc1ccc(/C=C2\Oc3cccc(O)c3C2=O)c(C)c1 | > 500 | > 500 |  |  |  | 
2 | O=C1/C(=C/c2cccc(O)c2)Oc2cc(O)ccc21 | > 500 | > 500 |  |  |  | 
3 | COc1cc(OC)c(/C=C2\Oc3cccc(O)c3C2=O)c(OC)c1 | 250 (≈ 82.1 µg/mL) | > 500 |  |  |  | 
4 | O=C1/C(=C/c2ccc(O)cc2)Oc2cc(O)ccc21 | > 500 | > 500 |  |  |  | 
5 | CC(C)(C)c1ccc(/C=C2\Oc3cccc(O)c3C2=O)cc1 | > 500 | > 500 |  |  |  | 
6 | O=C(O)c1ccc(/C=C2\Oc3c(O)cccc3C2=O)cc1 | > 500 | > 500 |  |  |  | 
7 | CC(C)c1ccc(/C=C2\Oc3cccc(O)c3C2=O)cc1 | > 500 | > 500 |  |  |  | 
8 | O=C1/C(=C/c2cccc(O)c2O)Oc2c(O)cccc21 | 250 (≈ 67.6 µg/mL) | > 500 |  |  |  | 
9 | O=C1/C(=C/c2ccccc2)Oc2ccccc21 [(Z)-AURONE] | > 500 | > 500 |  |  |  | 
10 | CN1CCN(c2ccc(/C=C3\Oc4cccc(O)c4C3=O)cc2)CC1 | > 500 | > 500 |  |  |  | 
11 | O=C1/C(=C/c2ccc(O)cc2)Oc2cc(O)cc(O)c21 | 62.5 to 125 (≈ 16.9 to 33.8 µg/mL) | > 500 |  |  |  | 
12 | COc1cc(OC)c2c(c1)O/C(=C\c1ccccc1O)C2=O | > 500 | > 500 |  |  |  | 
13 | CCCCc1ccc(/C=C2\Oc3cccc(O)c3C2=O)cc1 | > 500 | > 500 |  |  |  | 
14 | O=C1/C(=C/c2ccc(O)c(O)c2)Oc2c(O)cccc21 | 125 to 250 (≈ 33.8 to 67.6 µg/mL) | > 500 |  |  |  | 
15 | O=C1/C(=C/c2ccc(C3CCCCC3)cc2)Oc2cc(O)cc(O)c21 | 7.8 (≈ 2.62 µg/mL) | > 500 | 33 | Dose-dependent effect | 31 | Dose-dependent effect
16 | COc1cc(OC)c2c(c1)O/C(=C\c1ccc(C)cc1C)C2=O | > 500 | > 500 |  |  |  | 

Row | Compound | MIC (Staphylococcus aureus) [µM] | MIC (Pseudomonas aeruginosa) [µM] | IC50 (BEAS-2B) [µM] | Activity (BEAS-2B) | IC50 (IMR-90) [µM] | Activity (IMR-90)
17 | COc1ccc(/C=C2\Oc3cc(OC)cc(OC)c3C2=O)c(OC)c1 | > 500 | > 500 |  |  |  | 
18 | O=C1/C(=C/c2ccc(O)cc2)Oc2ccccc21 | > 500 | > 500 |  |  |  | 
19 | O=C1/C(=C/c2ccc(O)c(O)c2)Oc2cccc(O)c21 | 125 to 250 (≈ 33.8 to 67.6 µg/mL) | > 500 |  |  |  | 
20 | O=C1/C(=C/c2ccc(O)cc2)Oc2cccc(O)c21 | 125 to 250 (≈ 31.8 to 63.6 µg/mL) | > 500 |  |  |  | 
21 | O=C1/C(=C/c2ccccc2)Oc2cccc(O)c21 | > 500 | > 500 |  |  |  | 
22 | CCCCc1ccc(/C=C2\Oc3cc(OC)cc(OC)c3C2=O)cc1 | > 500 | > 500 |  |  |  | 
23 | CCCCc1ccc(/C=C2\Oc3cc(O)cc(O)c3C2=O)cc1 | 15.6 to 31.2 (≈ 4.84 to 9.7 µg/mL) | > 500 | 90 | Dose-dependent effect | 80 | Dose-dependent effect
24 | O=C1/C(=C/c2ccccc2)Oc2c(O)cccc21 | > 500 | > 500 |  |  |  | 
25 | CCc1ccc(/C=C2\Oc3cccc(O)c3C2=O)cc1 | 62.5 to 125 (≈ 16.6 to 33.3 µg/mL) | > 500 |  |  |  | 
26 | O=C1/C(=C/c2ccccc2O)Oc2cc(O)ccc21 | > 500 | > 500 |  |  |  | 
27 | O=C1/C(=C/c2cc(O)c(O)c(O)c2)Oc2c(O)cccc21 | 125 to 250 (≈ 35.8 to 71.6 µg/mL) | > 500 |  |  |  | 
28 | COc1ccc2c(c1)O/C(=C\c1ccc(OC)c(OC)c1)C2=O | > 500 | > 500 |  |  |  | 
29 | O=C1/C(=C/c2cccc(O)c2)Oc2cc(O)cc(O)c21 | 125 to 250 (≈ 33.8 to 67.6 µg/mL) | > 500 |  |  |  | 
30 | COc1cccc(OC)c1/C=C1\Oc2cccc(O)c2C1=O | 250 (≈ 74.6 µg/mL) | > 500 |  |  |  | 
31 | CN1CCN(c2ccc(/C=C3\Oc4cc(O)ccc4C3=O)cc2)CC1 | > 500 | > 500 |  |  |  | 
